{
  "source": "ChEMBL document CHEMBL1157856",
  "about": "“Novel quinoline and naphthalene derivatives as potent antimycobacterial agents” (2010)",
  "type_in_all_cases": "functional",
  "key": {"U-937 [1]": {"test_system": "U-937", "test": "Cytotoxicity against human U937 cells assessed as cell viability at 10 ug/ml after 72 hrs by MTT assay", "conditions": "U-937, 72 h, read-out: Activity", "in_short": "(§1)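 U937 human monocytic cells seeded at 1 × 10⁵ cells/mL and allowed to adhere for 1 h at 37 °C under 5% CO₂. Non-adherent cells were rinsed off with RPMI 1640. Adherent cells were exposed in triplicate to compound, medium alone (live control) or 3% Tween 20 (dead control). MTT (5 mg/mL stock in PBS) was added for 3 h at 37 °C. Formazan was dissolved in 0.4 M HCl/isopropanol and A600 read. Values given as percent viability.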"}, "U-937 [2]": {"test_system": "U-937", "test": "Cytotoxicity against human U937 cells assessed as cell viability at 1 ug/ml after 24 hrs by MTT assay", "conditions": "U-937, 24 h, read-out: Activity", "in_short": "as §1"}, "U-937 [3]": {"test_system": "U-937", "test": "Cytotoxicity against human U937 cells assessed as cell viability at 10 ug/ml after 24 hrs by MTT assay", "conditions": "U-937, 24 h, read-out: Activity", "in_short": "as §1"}, "U-937 [4]": {"test_system": "U-937", "test": "Cytotoxicity against human U937 cells assessed as cell viability at 1 ug/ml after 72 hrs by MTT assay", "conditions": "U-937, 72 h, read-out: Activity", "in_short": "as §1"}, "[5]": {"test_system": "Mycobacterium tuberculosis", "test": "Antimycobacterial activity against Mycobacterium tuberculosis H37Rv at 6.25 ug/ml by BACTEC 460", "conditions": "for inhibition at 6.25 µg/mL: Mycobacterium tuberculosis, H37Rv"}},
  "data": [
    {"smiles": "COc1ccccc1N1CCN(CC(O)COC(c2ccccc2)c2cccc3ccccc23)CC1", "note": "(stereo unspecified)", "values": [
      {"measurement": "viability at 10 µg/mL", "setting": "U-937 [1]", "result": 62, "unit": "%"},
      {"measurement": "viability at 1 µg/mL", "setting": "U-937 [2]", "result": 81, "unit": "%"},
      {"measurement": "viability at 10 µg/mL", "setting": "U-937 [3]", "result": 81, "unit": "%"},
      {"measurement": "viability at 1 µg/mL", "setting": "U-937 [4]", "result": 64, "unit": "%"},
      {"measurement": "inhibition at 6.25 µg/mL", "setting": "[5]", "result": 90, "unit": "%"}
    ]},
    {"smiles": "OC(COC(c1ccccc1)c1cccc2ccccc12)CN1CCN(c2cccc(C(F)(F)F)c2)CC1", "note": "(stereo unspecified)", "values": [
      {"measurement": "inhibition at 6.25 µg/mL", "setting": "[5]", "result": 11, "unit": "%"}
    ]},
    {"smiles": "Cc1cc(C(OCC(O)CN(C)CCO)c2ccncc2)c2cc(Br)ccc2n1", "note": "(stereo unspecified)", "values": [
      {"measurement": "inhibition at 6.25 µg/mL", "setting": "[5]", "result": 13, "unit": "%"}
    ]},
    {"smiles": "Cc1cc(C(OCC(O)CNc2nnn[nH]2)c2ccncc2)c2cc(Br)ccc2n1", "note": "(stereo unspecified)", "values": [
      {"measurement": "inhibition at 6.25 µg/mL", "setting": "[5]", "result": 20, "unit": "%"}
    ]},
    {"smiles": "OC(COC(c1ccccc1)c1cccc2ccccc12)CN1CCN(c2ccc(Cl)c(Cl)c2)CC1", "note": "(stereo unspecified)", "values": [
      {"measurement": "inhibition at 6.25 µg/mL", "setting": "[5]", "result": 4, "unit": "%"}
    ]},
    {"smiles": "OC(COC(c1ccccc1)c1cccc2ccccc12)CN1CCN(Cc2ccccc2)CC1", "note": "(stereo unspecified)", "values": [
      {"measurement": "viability at 10 µg/mL", "setting": "U-937 [1]", "result": 74, "unit": "%"},
      {"measurement": "viability at 1 µg/mL", "setting": "U-937 [2]", "result": 77, "unit": "%"},
      {"measurement": "viability at 10 µg/mL", "setting": "U-937 [3]", "result": 77, "unit": "%"},
      {"measurement": "viability at 1 µg/mL", "setting": "U-937 [4]", "result": 71, "unit": "%"},
      {"measurement": "inhibition at 6.25 µg/mL", "setting": "[5]", "result": 91, "unit": "%"}
    ]},
    {"smiles": "Cc1cc(C(OCC(O)CNCCN)c2ccncc2)c2cc(Br)ccc2n1", "note": "(stereo unspecified)", "values": [
      {"measurement": "inhibition at 6.25 µg/mL", "setting": "[5]", "result": 5, "unit": "%"}
    ]},
    {"smiles": "COc1cccc(N2CCN(CC(O)COC(c3ccccc3)c3cccc4ccccc34)CC2)c1", "note": "(stereo unspecified)", "values": [
      {"measurement": "viability at 10 µg/mL", "setting": "U-937 [1]", "result": 63, "unit": "%"},
      {"measurement": "viability at 1 µg/mL", "setting": "U-937 [2]", "result": 100, "unit": "%"},
      {"measurement": "viability at 10 µg/mL", "setting": "U-937 [3]", "result": 82, "unit": "%"},
      {"measurement": "viability at 1 µg/mL", "setting": "U-937 [4]", "result": 100, "unit": "%"},
      {"measurement": "inhibition at 6.25 µg/mL", "setting": "[5]", "result": 99, "unit": "%"}
    ]},
    {"smiles": "Cc1cc(C(OCC(O)Cn2ccnc2)c2ccncc2)c2cc(Br)ccc2n1", "note": "(stereo unspecified)", "values": [
      {"measurement": "inhibition at 6.25 µg/mL", "setting": "[5]", "result": 7, "unit": "%"}
    ]},
    {"smiles": "Cc1cc(C(OCC(O)Cn2cncn2)c2ccncc2)c2cc(Br)ccc2n1", "note": "(stereo unspecified)", "values": [
      {"measurement": "inhibition at 6.25 µg/mL", "setting": "[5]", "result": 10, "unit": "%"}
    ]},
    {"smiles": "Cc1cc(C(OCC(O)Cn2cccn2)c2ccncc2)c2cc(Br)ccc2n1", "note": "(stereo unspecified)", "values": [
      {"measurement": "inhibition at 6.25 µg/mL", "setting": "[5]", "result": 9, "unit": "%"}
    ]},
    {"smiles": "Cc1cc(C(OCC(O)CN2CCN(c3ccccn3)CC2)c2ccncc2)c2cc(Br)ccc2n1", "note": "(stereo unspecified)", "values": [
      {"measurement": "inhibition at 6.25 µg/mL", "setting": "[5]", "result": 4, "unit": "%"}
    ]},
    {"smiles": "Cc1cc(C(OCC(O)Cn2ccc(C)n2)c2ccncc2)c2cc(Br)ccc2n1", "note": "(stereo unspecified)", "values": [
      {"measurement": "inhibition at 6.25 µg/mL", "setting": "[5]", "result": 8, "unit": "%"}
    ]},
    {"smiles": "OC(COC(c1ccccc1)c1cccc2ccccc12)CN1CCN(C(c2ccccc2)c2ccccc2)CC1", "note": "(stereo unspecified)", "values": [
      {"measurement": "viability at 10 µg/mL", "setting": "U-937 [1]", "result": 70, "unit": "%"},
      {"measurement": "viability at 1 µg/mL", "setting": "U-937 [2]", "result": 93, "unit": "%"},
      {"measurement": "viability at 10 µg/mL", "setting": "U-937 [3]", "result": 74, "unit": "%"},
      {"measurement": "viability at 1 µg/mL", "setting": "U-937 [4]", "result": 79, "unit": "%"},
      {"measurement": "inhibition at 6.25 µg/mL", "setting": "[5]", "result": 98, "unit": "%"}
    ]},
    {"smiles": "OC(COC(c1ccccc1)c1cccc2ccccc12)CN1CCN(c2ccccn2)CC1", "note": "(stereo unspecified)", "values": [
      {"measurement": "inhibition at 6.25 µg/mL", "setting": "[5]", "result": 23, "unit": "%"}
    ]},
    {"smiles": "OC(COC(c1ccccc1)c1cccc2ccccc12)CN1CCN(c2ccc(F)cc2)CC1", "note": "(stereo unspecified)", "values": [
      {"measurement": "inhibition at 6.25 µg/mL", "setting": "[5]", "result": 14, "unit": "%"}
    ]},
    {"smiles": "COCCNCC(O)COC(c1ccncc1)c1cc(C)nc2ccc(Br)cc12", "note": "(stereo unspecified)", "values": [
      {"measurement": "inhibition at 6.25 µg/mL", "setting": "[5]", "result": 19, "unit": "%"}
    ]},
    {"smiles": "OC(COC(c1ccccc1)c1cccc2ccccc12)CN1CCN(c2ccc(Cl)cc2)CC1", "note": "(stereo unspecified)", "values": [
      {"measurement": "inhibition at 6.25 µg/mL", "setting": "[5]", "result": 5, "unit": "%"}
    ]},
    {"smiles": "Cc1cc(C(OCC(O)CNc2ncn[nH]2)c2ccncc2)c2cc(Br)ccc2n1", "note": "(stereo in doubt; 12) [1-(1H-1,2,4-TRIAZOL-5-YLAMINO)-3-((6-BROMO-2-METHYLQUINOLIN-4-YL)(PYRIDIN-4-YL)METHOXY)PROPAN-2-OL (STRUCTURAL MIX)]", "values": [
      {"measurement": "inhibition at 6.25 µg/mL", "setting": "[5]", "result": 22, "unit": "%"}
    ]},
    {"smiles": "Cc1cc(C(OCC(O)CNc2ncn[nH]2)c2ccncc2)c2cc(Br)ccc2n1", "note": "(stereo in doubt; 13) [1-(1H-1,2,4-TRIAZOL-5-YLAMINO)-3-((6-BROMO-2-METHYLQUINOLIN-4-YL)(PYRIDIN-4-YL)METHOXY)PROPAN-2-OL (STRUCTURAL MIX)]", "values": [
      {"measurement": "inhibition (INH)", "setting": "[5]", "result": 15, "unit": "%"}
    ]}
  ]
}
